# Screens as filed in PubChem BioAssay.
# Shown are actives, neighbours in structure and some others; about 4.8% of the full set was active somewhere.
# ERa SRC1 pot – enhances coactivator binding to human estrogen receptor alpha | coactivator binding (% of control), % at 25.6 µM | 86,000 tested, 1.3% active | TR-FRET ERalpha-LBD/SRC-Cy5 coactivator binding, 2 h; 100 = basal binding, no effect | AID 639 | P03372; in the data active means activity above about 200%;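 further: binding measured in presence of low estradiol as agonist stimulus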
# SF1 activator – SF-1 (human) activation; Q13285; CHO-K1 Gal4-SF-1 LBD luciferase reporter; % increase over DMSO SF-1-specific signal; activation, % at 10 µM; 65,000 tested, 1.9% active; AID 522;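 active means activation above the mean activation of all tested compounds plus 3 SD, cut at about 50% in these data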
# Target sequence (Q13285 whole entry, looked up, the tested form may be a part): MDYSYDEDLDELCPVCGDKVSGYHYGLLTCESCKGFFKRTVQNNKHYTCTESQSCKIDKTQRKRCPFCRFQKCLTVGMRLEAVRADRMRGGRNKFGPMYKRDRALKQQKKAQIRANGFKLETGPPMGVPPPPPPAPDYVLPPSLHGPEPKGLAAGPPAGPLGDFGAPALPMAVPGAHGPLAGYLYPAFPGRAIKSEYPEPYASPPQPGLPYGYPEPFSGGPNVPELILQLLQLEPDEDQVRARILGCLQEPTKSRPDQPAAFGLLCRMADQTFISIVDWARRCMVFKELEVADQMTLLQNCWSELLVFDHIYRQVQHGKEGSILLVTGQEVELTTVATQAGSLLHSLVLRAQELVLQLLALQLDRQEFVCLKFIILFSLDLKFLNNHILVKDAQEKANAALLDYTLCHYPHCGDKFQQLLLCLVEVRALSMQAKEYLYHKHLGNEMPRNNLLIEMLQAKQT
#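 Compound – one dose, 10 µM compound, 1% DMSO · Test system – transient Gal4-SF-1 LBD reporter, CHO-K1 · Input – 4,000 cells in each well · Read-out basis – percent activation relative to DMSO median and mock-transfected background · Replicates – single measurement per compound · Technique – steady-glow luciferase luminescence, read after 15 min reagent incubation · Timing – 20 h compound treatment, 37 °C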
# ERb SRC1 inh – blocks coactivator binding to human estrogen receptor beta; Q92731; TR-FRET ER-beta LBD / SRC1-Cy5 peptide binding; receptor agonist-loaded with 1 µM estradiol; inhibition, % at 25.6 µM; 86,000 tested, 1.3% active;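 active means compounds whose percent inhibition of the receptor-coactivator binding signal exceeds about 50% in the single-dose screen, limit read from the data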
# Pyk2 oligo antag – blocks oligomerization of human Pyk2 in cells. Q14289. AID 1347419. z-score (the deposit names both 25 µM and 10 µM). 99,000 tested, 0.83% active. Q293 cells, Pyk2 FERM NanoBiT luminescence; stronger effect = lower value;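 active means Z-score of -3 or lower, scaled per plate to the spread of control and sample wells; inactive means z-score above -3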;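 further: negative z-score means lost luminescence so less FERM oligomerization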
# ERa SRC1 inh – blocks coactivator binding to human estrogen receptor alpha. P03372. TR-FRET ER-alpha LBD / SRC-1 peptide, estradiol-bound. inhibition, % at 25.6 µM. 86,000 tested, 1.7% active. AID 629; in the data active means inhibition above about 50%
# RORa activator – activators of human nuclear receptor RORA; P35398; CHO-K1 Gal4-RORA LBD luciferase reporter, luminescence; percent increase over mock-subtracted basal signal; activation, % at 10 µM; 65,000 tested, 1.5% active; AID 560;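 active means activation above the mean of all tested compounds plus 3 SD, cut at about 49% in these data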
# Numbers stand for hits; 0 = inactive; - = no result given; + = active, no number; [ ] = another dose, or the depositor's remark.
SMILES,ERa SRC1 pot,SF1 activator,ERb SRC1 inh,Pyk2 oligo antag,ERa SRC1 inh,RORa activator
CCOc1ccc(N2CC(C(=O)Nc3ccccc3F)CC2=O)cc1 (configuration not stated),0,0,0,0,0,0
COc1ccc(OC)c(NC(=O)CSc2nnc(Cn3nnc4ccccc43)n2C)c1,0,-,0,0,0,-
COC(=O)c1cc(NC(=O)CC2NC3CCCCC3NC2=O)cc(C(=O)OC)c1 (configuration not stated),0,-,0,0,0,-
CSc1nc(C)cc(SCC(=O)Nc2ccccc2)n1,0,-,0,0,0,-
COCCN(C(=O)C1CC1)c1nnc(-c2cccc(C)c2)s1,0,0,0,0,0,0
Cc1cc(C(=O)CSc2nc3ccccc3c(=O)n2C)c(C)n1Cc1ccc2c(c1)OCO2,+[fluorescence artefact?],0,0,0,0,0
Cc1ccc(/C=c2\sc3nc(-c4ccccc4Br)nn3c2=O)o1,0,0,66,0,85[fluorescence artefact?],0
Cn1c(N2CCCCC2)cc(=O)n(C)c1=O,0,-,96[fluorescence artefact?],0,0,-
COc1ccc(NC(=O)Cn2c(=O)n(CC(=O)NCc3ccco3)c(=O)c3ccccc32)cc1,-,-,-,0,-,-
COc1ccc(CNS(=O)(=O)c2ccc(S(=O)(=O)N3CCCCC3)cc2)cc1,0,0,0,0,0,0
O=C(CCN1C(=O)C2C3C=CC(C4CC34)C2C1=O)Oc1cccc2cccnc12 (configuration not stated),-,-,-,0,-,-
CC(C)(C)c1cc(-c2ccco2)c(C#N)c(SCC#N)n1,0,0,0,0,0,0
Cc1cccc(N2CCN(C(=O)C(C)n3nc(C)n4c(cc5occc54)c3=O)CC2)c1C (configuration not stated),0,-,0,0,0,-
CC12C(=O)N(Cc3ccco3)C(=O)C1C1c3ccccc3C2c2ccccc21 (configuration not stated),0,-,55[fluorescence artefact?],0,0,-
N#CC(c1ccc(Cl)cc1)(c1ncc(C(F)(F)F)cc1Cl)N1CCOCC1 (configuration not stated),-,-,-,0,-,-
CCN(CC)S(=O)(=O)c1cccc(-c2nc3n(n2)Cc2ccccc2-3)c1,0,61,0,0,0,0
Cc1cnn(-c2ccc3nnc(-c4ccc(Br)cc4)n3n2)c1,284[fluorescence artefact?],0,0,0,0,0
O=C(CCn1c(=O)c2ccccc2n(CC(=O)NC2CCCC2)c1=O)NCCc1ccc(Cl)cc1,0,-,0,0,0,-
COC(=O)c1ccc(NC(=O)CN2C(=O)CSC2=O)cc1,319[fluorescence artefact?],0,0,0,0,0
CCOC(=O)c1c(C#N)c(SCC(=O)Nc2ccc(OC)cc2)nc2c1CN(CC)CC2,262,0,0,0,0,0
COc1cc(NC(=O)c2csc3c2CCCC3)ncn1,-,0,-,0,-,56
Cc1cc(=O)oc2c(CN3CCC(C)CC3)c(O)c(Cl)cc12,0,0,69[fluorescence artefact?],0,67,0
COc1ccc(-c2noc(-c3ccco3)n2)cc1OC,0,50,0,0,0,0
Clc1ccc(-c2nc3n(n2)Cc2ccccc2-3)cc1,289,-,0,0,0,-
O=C(O)C1CCCCC1C(=O)NCCCCc1ccccc1 (configuration not stated),0,0,0,0,0,0
SMILES,ERa SRC1 pot,SF1 activator,ERb SRC1 inh,Pyk2 oligo antag,ERa SRC1 inh,RORa activator
CC(=O)OC1CC(C)(C)N(OC(=O)c2ccc(N)cc2)C(C)(C)C1,0,0,0,0,61,0
Cc1cc(NC(=O)CSc2nnc3c(C)cc4cc5c(cc4n23)OCO5)no1,0,0,0,-,51.8[fluorescence artefact?],0
O=C(CSc1n[nH]c(-c2ccccc2)n1)c1ccc(O)c(O)c1,0,0,77[fluorescence artefact?],0,67[fluorescence artefact?],0
CCc1ccc(NS(=O)(=O)c2ccc(OC)c(C)c2)cc1,0,-,0,-3.3,0,-
Cc1cc(OCC[N+]2(C)CCCCC2)nc2ccccc12,0,-,0,0,0,-
Cc1cc(NC(=O)CSc2nc3cc4c(cc3c(=O)n2CCc2ccccc2)OCO4)no1,0,0,0,0,0,0
C#CCSc1nnc(-c2ccc(OC)cc2)o1,0,-,0,0,0,-
O=C(Nc1ccc(Cl)c(Cl)c1)OCCNC(=O)c1cccc(Cl)c1,0,-,0,0,0,-
Cc1cc(N2CCN(C(=O)c3ccco3)CC2)n2ncc(-c3ccccc3)c2n1,0,65,0,0,0,0
Cc1cccc(NC(=O)CSc2nc3ccccc3o2)c1,-,-,-,0,-,-
Cc1ccc(CONC(=O)/N=C/N(C)C)cc1,-,-,-,0,-,-
CC1CCc2c(sc3ncnc(N4CCN(S(=O)(=O)c5cccc6nonc56)CC4)c23)C1 (configuration not stated),0,-,0,-,0,-
CCOC(=O)C1CCCCN1Cc1ccccc1C(F)(F)F (configuration not stated),0,0,0,0,0,0
O=C(CSc1nnc(C23CC4CC(CC(C4)C2)C3)o1)Nc1ccc(N2CCOCC2)c(Cl)c1,0,0,0,-3.26,0,0
Cc1nn(-c2ccccc2)c2sc(C(=O)OCC(=O)N3CCCCC3)cc12,0,0,0,0,0,0
CCOc1ccc2nc(SCC(=O)NC(=O)NCc3ccco3)[nH]c2c1,0,-,56.5[fluorescence artefact?],0,0,-
CCc1ccc(CNc2ccc(N3CCN(C(C)=O)CC3)cc2)cc1,0,0,0,0,0,0
Nc1c(-c2ccc(Cl)cc2)nnn1-c1ccccc1,0,61,0,0,0,87
CCCC(=O)NC(C)c1nc2ccccc2n1C(C)C (configuration not stated),0,0,0,-,0,0
NC(=O)Cc1c[nH]c2cccc(O)c12,0,0,93[fluorescence artefact?],0,73[fluorescence artefact?],0
CCCOc1ccc(C2C(C(=O)OC)=CN(CCOC)C=C2C(=O)OC)cc1,0,0,0,-3.5,0,0
CCOc1ccc2nc(SCC#N)c(C#N)cc2c1,252,0,0,0,0,0
Cc1cc(SCC(=O)N2CCCC2)nc2ccccc12,0,0,0,0,0,0
CCn1cnc2cc(NS(=O)(=O)c3ccc(C)cc3)ccc21,0,-,0,0,0,-
CSC1=N/C(=C\c2ccc(Br)o2)C(=O)S1,0,-,72,0,69,-
SMILES,ERa SRC1 pot,SF1 activator,ERb SRC1 inh,Pyk2 oligo antag,ERa SRC1 inh,RORa activator
COc1ccc(OC)c(C(c2nnnn2C2CCCC2)N2CCN(c3ccccc3F)CC2)c1 (configuration not stated),0,0,0,-3.8,0,0
COc1ccc(Nc2ncnc3c2cnn3Cc2ccccc2)cc1,0,0,0,0,0,0
CC1(C)CC(=O)C(/C=N/n2c(C(F)(F)F)nc3ccccc3c2=O)=C(O)C1,0,-,0,0,0,-
O=C(Oc1ccc(-c2cnc3ccccc3n2)cc1)c1ccc(Br)o1,489,-,0,0,0,-
Cn1c(CC(=O)Nc2ccccc2)nnc1SCCOc1ccccc1,0,0,0,0,0,0
O=C(Nc1nc2ccccc2s1)c1cc2c(s1)-c1ccccc1OC2,0,-,0,-,71,-
Cn1cc(NC(=O)c2cc(NC(=O)c3cc(NC=O)cn3C)cn2C)cc1C(=O)NCCC(=N)N,0,0,71,-,61,0
CCOC(=O)C1=C(N)n2c(s/c(=C/c3ccco3)c2=O)=C(C(=O)OC)C1c1ccco1 (configuration not stated),0,0,0,0,0,0
Cc1cc(SCC(=O)c2ccc3c(c2)OCO3)nc2ccccc12,441[fluorescence artefact?],-,0,0,0,-
